This is a sample that favours compounds with a hit; in the whole collection about 3% have one here.
SENP8 block-1: inhibitors of human SENP8 protease; recombinant SENP8, Nedd8 substrate fluorescence; inhibition, % at 20 µM; 0.64% of 360,000 active; in the data active means inhibition mostly above about 40%, no sharp cut-off; inactive means mostly below about 27%
UBC13 polyUb: inhibitors of human UBC13 polyubiquitin chain formation; 0.47% of 330,000 active; TR-FRET; AID 485273; inhibition, % at 20 µM; P61088; in the data active means inhibition above about 45%, passing the limit was not always enough
Apaf-1 inh: inhibitors of human Apaf-1 apoptosome; inhibition, % at 20 µM; reconstituted apoptosome caspase-3 activity, DEVD-Rh110 fluorescence; O14727; 0.71% of 330,000 active; active means inhibition of at least 40% at 20 µM
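System: Apoptosome proteins | Medium: Hepes pH 7.5 with detergent and BSA | Also added: Cytochrome c trigger plus (Z-DEVD)2-Rh110 caspase-3 substrate | Incubation: 30 min compound preincubation, 50 min activation, room temperature | Detection: Rhodamine 110 fluorescence at Ex 480/Em 540 nm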
SENP6 inh: SENP6 protease inhibition; Q9GZR1; Recombinant SENP6 catalytic domain, aminoluciferin luminescence; inhibition, % at 10 µM; 1.8% of 330,000 active; AID 2599;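 active means inhibition above about 50% at the single tested dose, limit read from the data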
Target sequence (Q9GZR1 628-1112 limits assumed): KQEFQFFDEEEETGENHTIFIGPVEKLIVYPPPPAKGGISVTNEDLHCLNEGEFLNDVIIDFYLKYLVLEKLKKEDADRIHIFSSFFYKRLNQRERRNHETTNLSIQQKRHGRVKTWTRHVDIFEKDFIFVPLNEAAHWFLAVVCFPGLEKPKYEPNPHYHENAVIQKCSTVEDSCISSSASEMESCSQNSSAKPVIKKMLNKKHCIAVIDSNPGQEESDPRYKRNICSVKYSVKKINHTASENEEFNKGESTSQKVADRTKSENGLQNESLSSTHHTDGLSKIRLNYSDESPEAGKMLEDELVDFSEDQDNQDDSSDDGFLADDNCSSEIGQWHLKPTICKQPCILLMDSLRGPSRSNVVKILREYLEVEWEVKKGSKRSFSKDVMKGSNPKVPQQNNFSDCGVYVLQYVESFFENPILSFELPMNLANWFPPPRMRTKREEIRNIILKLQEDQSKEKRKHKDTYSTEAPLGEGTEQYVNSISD
SENP8 block-2: inhibitors of human SENP8 protease; purified SENP8, Z-RLRGG-aminoluciferin cleavage, luminescence; AID 2540; inhibition, % at 10 µM; 1.2% of 330,000 active; Q96LD8; in the data active means inhibition above about 50%
SENP7 inh: inhibitors of human SENP7 protease; recombinant SENP7, Z-RLRGG-aminoluciferin luminescence, 40 min; 1.5% of 330,000 active; inhibition, % at 5 µM; AID 434973;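 active means inhibition above about 50% at the single test dose, limit read from the data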
SENP8 conf-1: confirmation of human SENP8 protease inhibitors; shares compounds with SENP7 inh; Recombinant SENP8, Z-RLRGG-aminoluciferin luminescence, 60 min; inhibition, % at 12.5 µM; 40% of 6,200 active; AID 488912;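 active means mean inhibition across replicates above about 50%, limit read from the data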
SENP6 confirm: human SENP6 inhibition, confirmed | inhibition, % at 12.5 µM | 58% of 6,200 active | shares compounds with SENP7 inh | AID 488915 | recombinant SENP6, Z-RLRGG-aminoluciferin luminescence
SENP7 confirm: human SENP7 inhibition, confirmed; recombinant SENP7, Z-RLRGG-aminoluciferin luminescence, 40 min; AID 488917; shares compounds with SENP7 inh; 69% of 6,200 active; inhibition, % at 12.5 µM
Casp3 select: caspase-3 inhibition (SENP selectivity assay); shares compounds with SENP7 inh; purified caspase-3, Z-DEVD-aminoluciferin luminescence, 60 min; inhibition, % at 12.5 µM; 60% of 6,200 active;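 active means mean inhibition above about 50%, limit read from the data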
Target sequence (P42574 28-227 limits assumed): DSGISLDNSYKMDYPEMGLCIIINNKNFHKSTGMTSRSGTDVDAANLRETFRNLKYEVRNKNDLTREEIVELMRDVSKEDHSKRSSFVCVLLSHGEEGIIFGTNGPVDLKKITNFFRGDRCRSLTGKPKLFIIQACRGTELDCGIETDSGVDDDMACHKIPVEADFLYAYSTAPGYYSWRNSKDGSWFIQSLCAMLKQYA
SENP luc ctr: interferes with luciferase luminescence in SENP counter-screen; shares compounds with SENP7 inh; 39% of 6,200 active; inhibition, % at 12.5 µM; Pre-incubated SENP8/Z-RLRGG-aminoluciferin, luciferase luminescence interference;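 active means mean inhibition above about 50% when retested at one dose, limit read from the data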
Casp3 UBC13 ctr: inhibits human caspase-3 in UBC13 counter-screen. Recombinant caspase-3, Caspase-Glo 3/7 luminescence, 60 min. shares compounds with UBC13 polyUb. AID 488856. inhibition, % at 20 µM. 4% of 1,400 active;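 active means mean inhibition across replicates above about 26%, limit read from the data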
UBC13 conf: human UBC13 polyubiquitin inhibition, confirmed; shares compounds with UBC13 polyUb; UBC13 polyubiquitination, TR-FRET, biochemical; 68% of 1,400 active; inhibition, % at 10 µM; in the data active means inhibition above about 45%
Apaf-1 inh conf: confirmation of Apaf-1 inhibitors; shares compounds with Apaf-1 inh; reconstituted apoptosome, caspase-3 DEVD-Rh110 fluorescence; inhibition, % at 20 µM; 25% of 1,800 active;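 active means mean inhibition of at least 40% at 20 µM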
Rh110 interf inh: Rh110 signal interference in Apaf-1 inhibitor counter-screen. activation (fluorescence interference), % at 20 µM. Rh110 fluorescence interference, quenched caspase reaction. 1,800 tested, under 10 active. shares compounds with Apaf-1 inh. AID 504615;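 active means signal rise of 40% or more at 20 µM, treated as a fluorescence artifact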
Fluor interf inh: counter-screen for Apaf-1 inhibitors: fluorescence interference, dose response | IC50, µM | shares compounds with Apaf-1 inh | 460 tested, under 10 active | fluorescence interference counterscreen, Apaf-1 assay format; call rule not given here
SENP8 conf-2: confirmation of human SENP8 protease inhibitors; purified SENP8, Nedd8-AMC/pro-Nedd8 cleavage fluorescence, 30 min; shares compounds with SENP8 block-1; inhibition, % at 25 µM; 15% of 1,400 active; in the data active means inhibition mostly above about 39%, no sharp cut-off; inactive means mostly below about 34%
Hits are given with their value; n = inactive; x = no result given.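 How the source made its calls, unless noted: active means mean inhibition above about 50% in the one-dose retest (limit read from the data); inactive means the rest.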

SMILES	SENP8 block-1	UBC13 polyUb	Apaf-1 inh	SENP6 inh	SENP8 block-2	SENP7 inh	SENP8 conf-1	SENP6 confirm	SENP7 confirm	Casp3 select	SENP luc ctr	SENP8 conf-2	others
O=C1N=c2ccccc2=C1c1sc(NS(=O)(=O)c2ccccc2)nc1O	n	n	n	n	n	n	x	x	x	x	x	x
Cc1cnc2c(c1)C(=O)c1ccccc1-2	n	n	n	n	n	n	x	x	x	x	x	x
COC(=O)c1[nH]c(=O)c2ccccc2c1O	41	n	91	64	52	n	n	n	n	n	n	n
O=[N+]([O-])c1ccccc1N/N=C/c1c[nH]c2ccccc12	41	n	n	82	63	79	n	n	96	n	n	n
Oc1cc(Nc2ccccc2)cc2cccnc12	n	n	n	n	n	n	x	x	x	x	x	x
O=C1Cc2ccccc2C(=O)N1Cc1ccccc1	85	n	52	91	94	79	n	88	64	72	n	n	Apaf-1 inh conf=76;Rh110 interf inh=n;Fluor interf inh=n
O=C(N/N=C1\C/C(=N\NC(=O)c2ccncc2)c2ccccc21)c1ccncc1	98	n	93	85	64	n	n	n	n	n	n	95	Apaf-1 inh conf=60;Rh110 interf inh=n;Fluor interf inh=n
CCN(CC)S(=O)(=O)c1ccc(N=N/C(C(C)=O)=C(/C)O)cc1	n	n	n	n	n	n	x	x	x	x	x	x
CC1=NN(c2ccc(F)cc2)C(=O)C1C(c1cccc(O)c1)c1c(C)[nH]n(-c2ccc(F)cc2)c1=O (centres undefined)	90	n	91	n	n	58	n	n	n	n	n	52	Apaf-1 inh conf=n;Rh110 interf inh=n
O=C(NCc1cccnc1)c1cc(S(=O)(=O)N2CCCC2)c(Cl)cc1Cl	n	n	n	n	n	n	x	x	x	x	x	x
COc1ccc(NC(=O)N(C)C[C@H]2Oc3ccc(NS(=O)(=O)c4cccs4)cc3C(=O)N([C@@H](C)CO)C[C@@H]2C)cc1	n	n	n	n	n	n	x	x	x	x	x	x
COc1ccc(CCN=Cc2ccccc2O)cc1OC	n	n	n	n	n	n	x	x	x	x	x	x
Nc1ccc(N2CCCCC2)c2nonc12	80	n	97	90	58	n	n	56	n	n	n	70
COc1cccc2cc(C(C)=O)oc12	n	n	n	n	n	n	x	x	x	x	x	x
CC(=O)c1ccc(OCc2nnn(CC(=O)NS(=O)(=O)Cc3ccccc3)c2-c2ccccc2)cc1	n	x	x	x	x	x	x	x	x	x	x	x
O=C1Cc2ccccc2C(=O)N1c1ccccc1	53	n	n	54	n	n	n	n	n	n	n	n
O=C1Cc2ccccc2C(=O)N1c1cccc(Cl)c1	71	n	n	52	n	n	n	n	n	n	n	n
Nc1nnc(-c2ccco2)s1	n	n	n	n	n	n	x	x	x	x	x	x
CCC(=O)Nc1ccc(C(=O)NNC(=O)c2cccs2)cc1	n	n	n	n	n	n	x	x	x	x	x	x
C[n+]1cccc2c(Br)ccc([O-])c21	117	n	98	95	93	87	n	n	n	n	n	69	Apaf-1 inh conf=64;Rh110 interf inh=n;Fluor interf inh=n
CN(C)CCCN(C(=O)c1ccc(S(=O)(=O)N2CCCCC2)cc1)c1nc2cc3c(cc2s1)OCO3	n	54.7	41.8	n	n	n	x	x	x	x	x	x	Casp3 UBC13 ctr=n;UBC13 conf=89.6;Apaf-1 inh conf=n;Rh110 interf inh=n
Cc1c(NC(=O)C(C)OC(=O)c2ccc([N+](=O)[O-])s2)c(=O)n(-c2ccccc2)n1C (centres undefined)	48	n	n	58	54	n	n	79	n	n	n	73
Nc1scc2c(C(=O)N/N=C/c3ccc(Cl)cc3)nn(-c3ccccc3)c(=O)c12	69	n	42	50	n	n	n	n	n	n	n	86
COc1cc(C(=O)c2nccc3cc(OC)c(OC)cc23)c([N+](=O)[O-])cc1OC	106	n	n	95	84	90	n	56	n	n	n	80
CN(C)CCCN(C(=O)c1ccc(C(=O)c2ccccc2)cc1)c1nc2cc3c(cc2s1)OCO3	n	72.1	60.3	n	n	n	x	x	x	x	x	x	Casp3 UBC13 ctr=n;UBC13 conf=106.1;Apaf-1 inh conf=n;Rh110 interf inh=n
SMILES	SENP8 block-1	UBC13 polyUb	Apaf-1 inh	SENP6 inh	SENP8 block-2	SENP7 inh	SENP8 conf-1	SENP6 confirm	SENP7 confirm	Casp3 select	SENP luc ctr	SENP8 conf-2	others
CCN(C(=O)c1ccc(NC(=O)Cc2ccccc2)cc1)c1ccccc1	n	n	n	n	n	n	x	x	x	x	x	x
NNC(=O)c1nc[nH]c1C(=O)Nc1ccccc1	n	n	n	n	n	n	x	x	x	x	x	x
COc1ccc(CNC(=O)C/C(C)=N/NC(=O)c2ccccc2OC)cc1	n	n	n	n	n	n	x	x	x	x	x	x
O=C(CCNC(=O)Cn1ccc2ccccc2c1=O)NCCN1CCc2ccccc2C1	n	n	n	n	n	n	x	x	x	x	x	x
CN(C)c1ccc(NC(=O)Oc2ccccc2)cc1	44	n	48	75	n	n	64	61	85	81	n	n	Apaf-1 inh conf=n;Rh110 interf inh=n
Oc1cc(NCCN2CCOCC2)cc2cccnc12	64	n	92	74	61	64	n	76	n	95	n	91	Apaf-1 inh conf=80;Rh110 interf inh=n;Fluor interf inh=n
O=C1OC[C@H]2CCCN2C(=O)[C@@H](CC(=O)N(CCO)Cc2ccccc2)C/C=C\C[C@H]1Cc1ccc(F)cc1	n	n	n	n	n	n	x	x	x	x	x	x

Assay outcomes from PubChem.
